{
  "source": "paper PMC9059116",
  "about": "(Journal of Medicinal Chemistry, 2022)",
  "format_in_all_cases": "cell-based",
  "key": {"[1]": {"test_system": "eIF4E phosphorylation (MNK1/2 activity) in MDA-MB-231 cells", "assay": "western blot of eIF4E phosphorylation", "details": "for inhibition of eIF4E phosphorylation: MDA-MB-231 cells, 24 h, western blot", "how_it_was_run": "(§1)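 MDA-MB-231 cells were grown in DMEM with 10% heat-inactivated FBS and penicillin/streptomycin, seeded at 6000 cells/cm² 24 h before treatment. DMSO was kept below 0.5%, with DMSO as negative control. Immunoblotting used ECL detection, with β-actin (1:20 000) probed.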"}, "[2]": {"test_system": "MNK1 phosphorylation at T209/214 in MDA-MB-231 cells", "assay": "western blot of MNK1 phosphorylation at T209/214 in MDA-MB-231 cells", "details": "MDA-MB-231, 24 h", "how_it_was_run": "as §1"}, "[3]": {"test_system": "MDA-MB-231 cells", "assay": "crystal violet growth assay, MDA-MB-231", "details": "MDA-MB-231, 72 h, up to 200 nM", "how_it_was_run": "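Cells kept in DMEM (4.5 g/L glucose) with 10% heat-inactivated FBS and penicillin/streptomycin at 37 °C, 5% CO2. Seeded at 6000 cells/cm², treated 24 h later for 72 h; DMSO kept below 0.5%, DMSO as negative control. Fixed 30 min in 4% formaldehyde, PBS washes, stained 15 min with 0.5% crystal violet, dye dissolved in 15% AcOH, OD 595 nm. Three independent experiments, standard deviation.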"}, "[4]": {"target": "MNK1-eIF4G interaction in HEK-293 cells (Homo sapiens, UniProt Q9BUB5)", "sequence (Q9BUB5 1-424 isoform Q9BUB5-2)": "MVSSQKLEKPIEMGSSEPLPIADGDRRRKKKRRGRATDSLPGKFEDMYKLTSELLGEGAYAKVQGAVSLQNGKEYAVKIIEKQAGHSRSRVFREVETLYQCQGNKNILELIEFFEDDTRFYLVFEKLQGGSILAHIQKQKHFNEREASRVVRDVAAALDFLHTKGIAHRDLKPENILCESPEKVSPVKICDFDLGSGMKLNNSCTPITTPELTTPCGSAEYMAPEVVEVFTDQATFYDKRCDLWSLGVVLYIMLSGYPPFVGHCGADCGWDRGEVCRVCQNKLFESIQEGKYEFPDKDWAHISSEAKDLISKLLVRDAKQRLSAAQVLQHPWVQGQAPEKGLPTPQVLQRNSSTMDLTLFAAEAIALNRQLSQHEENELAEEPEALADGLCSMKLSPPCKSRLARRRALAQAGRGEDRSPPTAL", "assay": "immunoprecipitation of endogenous eIF4G, MNK1-eIF4G interaction in HEK-293 cells", "details": "HEK-293, 20 μM EB1 or 100 nM eFT508, UV irradiation and 40 min recovery", "how_it_was_run": "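HEK-293 cells were treated 24 h with DMSO or inhibitor, then UV-irradiated (60 J/m²) and recovered 40 min at 37 °C. Anti-eIF4G was bound to protein A beads (4 h, 4 °C), then incubated overnight at 4 °C with about 2 mg precleared lysate. Beads were washed, boiled 5 min at 95 °C, and probed for MNK1 by immunoblot.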"}},
  "data": [
    {"smiles": "Nc1n[nH]c2nc(-c3ccccc3)cc(-c3ccccc3)c12", "note": "[6b, 4,6-Diphenyl-1H-pyrazolo[3,4-b]pyridin-3-amine]", "values": [
      {"measurement": "inhibition of eIF4E phosphorylation after UV stimulation", "setting": "[1]; MDA-MB-231, pretreatment with inhibitor, UV irradiation, 40 min recovery", "value": "strongly inhibited eIF4E phosphorylation"},
      {"measurement": "inhibition of eIF4E phosphorylation", "setting": "[1]", "value": "clear inhibition of eIF4E phosphorylation"},
      {"measurement": "inhibition of eIF4E phosphorylation", "setting": "[1]; listed as EB1", "value": "more potent than CGP5738 but less active than the eFT508"}
    ]},
    {"smiles": "Nc1ncnc2[nH]nc(Nc3ccc(F)cc3)c12", "note": "[CGP57380 (2), CGP57380]", "values": [
      {"measurement": "effect on activating phosphorylation of MNK1 at T209/214", "setting": "[2]", "value": "strongly induced phosphorylation of MNKs at T209/214"}
    ]},
    {"smiles": "Cc1cc(Nc2cc(N)ncn2)c(=O)n2c1C(=O)NC21CCCCC1", "note": "[eFT508 (3), eFT508]", "values": [
      {"measurement": "inhibition of eIF4E phosphorylation", "setting": "[1]", "value": "complete inhibition of eIF4E phosphorylation can be already observed at low nanomolar concentrations"},
      {"measurement": "effect on cell growth", "setting": "[3]", "value": "not able to inhibit the growth"},
      {"measurement": "effect on interaction between MNK1 and eIF4G", "setting": "[4]", "value": "strongest interaction of eIF4G with MNK1"},
      {"measurement": "effect on activating phosphorylation of MNK1 at T209/214", "setting": "[2]", "value": "strongly induced phosphorylation of MNKs at T209/214"}
    ]}
  ]
}
